Measured values reported in ChEMBL document CHEMBL5058577, “EUbOPEN Chemogenomics Library 2 (Multiplex)” (2022).

System: U2OS
Assay: Multiplex assay against U2OS
Format: toxicity, cell-based
Conditions: human
In short: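 At seeding, live cells were stained with Hoechst33342, BioTracker Green Microtubule Cytoskeleton Dye, MitoTracker Red and Annexin V Alexa Fluor 680. After compound addition they were imaged on a CQ1 microscope at 37°C and 5% CO2, and CellPathfinder machine-learning gating sorted them into Hoechst high-intensity objects or normal cells, with normal cells further split into healthy, pyknosed or fragmented nuclei and pyknosed cells into mitotic or apoptotic. Tubulin, mitochondrial-mass and membrane-permeability phenotypes are given as per cents of cells with healthy nuclei.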

[1] = 12 h, 1 µM, compound concentration 1 uM, replicate 1
[2] = 12 h, 1 µM, compound concentration 1 uM, replicate 2
[3] = 12 h, 10 µM, compound concentration 10 uM, replicate 1
[4] = 12 h, 10 µM, compound concentration 10 uM, replicate 2
[5] = 24 h, 1 µM, compound concentration 1 uM, replicate 1
[6] = 24 h, 1 µM, compound concentration 1 uM, replicate 2
[7] = 24 h, 10 µM, compound concentration 10 uM, replicate 1
[8] = 24 h, 10 µM, compound concentration 10 uM, replicate 2
[9] = 48 h, 1 µM, compound concentration 1 uM, replicate 1
[10] = 48 h, 1 µM, compound concentration 1 uM, replicate 2
[11] = 48 h, 10 µM, compound concentration 10 uM, replicate 1
[12] = 48 h, 10 µM, compound concentration 10 uM, replicate 2

## CC(C)COc1ccc(CNC(=O)N(Cc2ccc(F)cc2)C2CCN(C)CC2)cc1 [PIMAVANSERIN]
[1]
  Population Apoptotic (%): 84%
  Population Fragmented Nuclei (%): 23%
  Population Healthy Nuclei (%): 67%
  Population Hoechst High Intensity Objects (%): 2%
  Population Membrane Permeable-Phenotype (%): 6%
  Population Mitochondria Different-Phenotype (%): 3%
  Population Mitotic Cells (%): 16%
  Population Normal (%): 97%
  Population Pyknosed Nuclei (%): 9%
  Population Tubulin-Different-Phenotype (%): 5%
  Total Cell Count: 265
[2]
  Population Apoptotic (%): 100%
  Population Fragmented Nuclei (%): 11%
  Population Healthy Nuclei (%): 80%
  Population Hoechst High Intensity Objects (%): 0%
  Population Mitochondria Different-Phenotype (%): 4%
  Population Mitotic Cells (%): 0%
  Population Normal (%): 99%
  Population Pyknosed Nuclei (%): 7%
  Population Tubulin-Different-Phenotype (%): 6%
  Total Cell Count: 136
[3]
  Population Apoptotic (%): 67%
  Population Fragmented Nuclei (%): 23%
  Population Healthy Nuclei (%): 48%
  Population Hoechst High Intensity Objects (%): 5%
  Population Membrane Permeable-Phenotype (%): 48%
  Population Mitochondria Different-Phenotype (%): 73%
  Population Mitotic Cells (%): 32%
  Population Normal (%): 94%
  Population Pyknosed Nuclei (%): 27%
  Population Tubulin-Different-Phenotype (%): 77%
  Total Cell Count: 202
[4]
  Population Apoptotic (%): 71%
  Population Fragmented Nuclei (%): 18%
  Population Healthy Nuclei (%): 54%
  Population Hoechst High Intensity Objects (%): 4%
  Population Membrane Permeable-Phenotype (%): 26%
  Population Mitochondria Different-Phenotype (%): 70%
  Population Mitotic Cells (%): 28%
  Population Normal (%): 95%
  Population Pyknosed Nuclei (%): 26%
  Population Tubulin-Different-Phenotype (%): 52%
  Total Cell Count: 124
[5]
  Population Apoptotic (%): 92%
  Population Fragmented Nuclei (%): 22%
  Population Healthy Nuclei (%): 67%
  Population Hoechst High Intensity Objects (%): 2%
  Population Membrane Permeable-Phenotype (%): 10%
  Population Mitochondria Different-Phenotype (%): 4%
  Population Mitotic Cells (%): 7%
  Population Normal (%): 97%
  Population Pyknosed Nuclei (%): 9%
  Population Tubulin-Different-Phenotype (%): 6%
  Total Cell Count: 294
[6]
  Population Apoptotic (%): 78%
  Population Fragmented Nuclei (%): 11%
  Population Healthy Nuclei (%): 80%
  Population Hoechst High Intensity Objects (%): 1%
  Population Membrane Permeable-Phenotype (%): 11%
  Population Mitochondria Different-Phenotype (%): 8%
  Population Mitotic Cells (%): 21%
  Population Normal (%): 98%
  Population Pyknosed Nuclei (%): 8%
  Total Cell Count: 163
[7]
  Population Apoptotic (%): 88%
  Population Fragmented Nuclei (%): 28%
  Population Healthy Nuclei (%): 40%
  Population Hoechst High Intensity Objects (%): 10%
  Population Membrane Permeable-Phenotype (%): 32%
  Population Mitochondria Different-Phenotype (%): 67%
  Population Mitotic Cells (%): 11%
  Population Normal (%): 89%
  Population Pyknosed Nuclei (%): 31%
  Population Tubulin-Different-Phenotype (%): 49%
  Total Cell Count: 214
[8]
  Population Apoptotic (%): 79%
  Population Fragmented Nuclei (%): 16%
  Population Healthy Nuclei (%): 50%
  Population Hoechst High Intensity Objects (%): 3%
  Population Membrane Permeable-Phenotype (%): 30%
  Population Mitochondria Different-Phenotype (%): 75%
  Population Mitotic Cells (%): 20%
  Population Normal (%): 96%
  Population Pyknosed Nuclei (%): 33%
  Total Cell Count: 135
[9]
  Population Apoptotic (%): 87%
  Population Fragmented Nuclei (%): 19%
  Population Healthy Nuclei (%): 68%
  Population Hoechst High Intensity Objects (%): 2%
  Population Membrane Permeable-Phenotype (%): 6%
  Population Mitochondria Different-Phenotype (%): 5%
  Population Mitotic Cells (%): 12%
  Population Normal (%): 97%
  Population Pyknosed Nuclei (%): 12%
  Population Tubulin-Different-Phenotype (%): 4%
  Total Cell Count: 393
[10]
  Population Apoptotic (%): 92%
  Population Fragmented Nuclei (%): 12%
  Population Healthy Nuclei (%): 76%
  Population Hoechst High Intensity Objects (%): 1%
  Population Membrane Permeable-Phenotype (%): 5%
  Population Mitotic Cells (%): 7%
  Population Normal (%): 98%
  Population Pyknosed Nuclei (%): 11%
  Population Tubulin-Different-Phenotype (%): 2%
  Total Cell Count: 234
[11]
  Population Apoptotic (%): 98%
  Population Fragmented Nuclei (%): 38%
  Population Healthy Nuclei (%): 19%
  Population Hoechst High Intensity Objects (%): 13%
  Population Membrane Permeable-Phenotype (%): 40%
  Population Mitochondria Different-Phenotype (%): 56%
  Population Mitotic Cells (%): 1%
  Population Normal (%): 86%
  Population Pyknosed Nuclei (%): 42%
  Population Tubulin-Different-Phenotype (%): 54%
  Total Cell Count: 222
[12]
  Population Apoptotic (%): 95%
  Population Healthy Nuclei (%): 15%
  Population Hoechst High Intensity Objects (%): 8%
  Population Membrane Permeable-Phenotype (%): 66%
  Population Mitochondria Different-Phenotype (%): 80%
  Population Mitotic Cells (%): 4%
  Population Normal (%): 91%
  Population Pyknosed Nuclei (%): 45%
  Population Tubulin-Different-Phenotype (%): 71%
  Total Cell Count: 146
